This is a sample that favours compounds with a hit; in the whole collection about 1.7% have one here.
PABP polyA inh – blocks human PABP binding to poly(A) RNA; actives 1% (n = 290,000); fluorescence polarization; inhibition, % at 35 µM;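 note: calls also rest on retests at 20 µM and on dose response follow-up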
MT1-MMP act inh – inhibitors of human MT1-MMP activation; AID 651647; P50281; GFP/RFP ratio change, % at 20 µM; actives 0.061% (n = 360,000); HT1080 RFP-PRO-GFP cells, GFP/RFP ratio fluorescence, overnight; percent of plate control window, DMSO zero;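 active = GFP/RFP ratio change of at least 30% with cell ATP level not reduced by more than half and red fluorescence within 50% of control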
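Assay system – RFP-PRO-GFP reporter HT1080 cells · Compound dosing – single dose of 20 µM compound, 1% DMSO final · Incubation – overnight compound exposure at 37 °C · Measure – GFP/RFP fluorescence ratio · Benchmarks – DMSO wells and RFP-L50D-GFP cells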
PABP1 MLLE inh – inhibitors of microRNA-mediated deadenylation, human PABP1 MLLE binding; P11940; AID 588489; inhibition, % at 20 µM; GST-MLLE / FITC-PAM2 fluorescence polarization; actives 0.36% (n = 360,000); in the data active = inhibition above about 35%, passing the limit was not always enough;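 note: plate controls were DMSO wells with GST-MLLE for no effect and wells lacking GST-MLLE protein for full effect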
SKN-1 block – C. elegans SKN-1 inhibition; C. elegans VP596 Pgst-4::GFP/RFP ratio, acrylamide-induced, 24 h; inhibition, % at 21.8 µM; actives 0.49% (n = 360,000);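 active = interference check ratio from 0.5 to 1.5 plus GFP to RFP signal ratio inhibition reaching or exceeding a fixed threshold, cut at about 30% in these data, passing the limit was not always enough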
eIF4H FP inh – inhibitors of RNA binding by human eIF4H. Q15056. eIF4H fluorescence polarization binding assay. inhibition, % at 35 µM. actives 0.94% (n = 290,000). AID 2012;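 note: calls also rest on retests at 20 µM and on dose response follow-up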
The depositor's hits bear a star; i = inactive; u = inconclusive; x = not tested or not shown; + = active, no number. Unless noted, the rule behind the calls is not given here.

SMILES	PABP polyA inh	MT1-MMP act inh	PABP1 MLLE inh	SKN-1 block	eIF4H FP inh
CC(C)N(CCCNC(=O)c1ccc(CS(=O)(=O)c2c(Cl)cccc2Cl)o1)Cc1ccccc1	x	-4.4	-2.4	-1.4	x
S=c1nc(-c2ccc(Cl)cc2)[nH][nH]1	-3.2	4.2	20.9	-9.3	-8.1
CCCCc1c(C)nc(N2CCCC2)[nH]c1=O	-2.2	1.1	1.0	11.1	64.9*
COc1ccc(Cc2c(-c3ccco3)nc3ccc(Br)cn23)c(C)c1	x	-3.6	-22.4	19.3	x
N/C(Cc1cccc2ccccc12)=N\OC(=O)Cc1cccs1	9.8	-3.1	-5.2	5.4	27.3
O=C(/C=C/c1ccco1)c1ccc(O)cc1	1.5	x	x	x	47.7
CCN(CC)C(=O)COC(=O)c1cc(-c2ccc(OC)cc2)nc2ccccc12	2.7	5.4	-4.8	11.3	13.2
CCc1nnc(NC(=O)CSc2nnc(COc3cccc(C)c3)o2)s1	6.4	-1.6	-20.4	54.3*	-5.3
CCOC(=O)/C(C#N)=C\c1ccc(N2CCN(C)CC2)cc1	-5.0	-8.6	-33.4	5.4	-8.0
Cc1cc(=O)n2c3ccccc3n(C)c2n1	10.4	1.4	-1.3	12.0	-4.0
NC(=O)N(CCC(=O)O)c1ccccc1	+	2.1	4.3	1.8	62.9*
O=C(Nc1ccc(SC(F)F)cc1)c1ccccc1F	-2.0	4.8	17.2	41.0*	-4.0
COCCn1nnnc1CN(Cc1cc2cc(OC)c(OC)cc2[nH]c1=O)C1CCCC1	84.9*	0.1	4.6	1.5	51.3*
O=C(CSc1nnc(CNC(=O)c2ccccc2)o1)NCc1ccco1	9.1	-1.7	-0.2	7.0	34.1
O=C(Cc1cccs1)NNC(=O)c1ccc(F)cc1	54.8*	-2.4	-9.1	5.7	u
CC(C)c1ccc(N(CC(=O)Nc2ccc(S(=O)(=O)N3CCOCC3)cc2)S(C)(=O)=O)cc1	-6.1	3.6	-8.2	40.0*	-11.2
O=C1ON=C(c2ccccc2)/C1=C/c1ccc(O)c(O)c1	15.2*	-2.9	-68.7	-2.8	50.9
O=C(/C=C\Nc1ccccn1)c1ccccc1	9.5	-1.5	-6.1	61.2*	-9.7
CCOc1ccccc1NC(=O)C1=C(C)NC(=S)NC1c1cccs1 (stereo not given)	50.9*	-3.4	-120.9	3.2	-1.9
Nc1c(N(Cc2ccco2)C(=O)c2ccccc2F)c(=O)[nH]c(=O)n1Cc1ccccc1	x	-2.6	-8.8	-0.8	x
O=C(O)CCC(=O)N1N=C(c2ccco2)CC1c1cccs1 (stereo not given)	+	0.4	12.9	0.5	75.8*
O=c1oc2cc([N+](=O)[O-])ccc2nc1/C=C(O)/C=C/c1ccccc1	28.0	x	x	x	72.3*
C1CCN(c2nc3nonc3nc2N2CCCCC2)CC1	13.9	-1.8	8.8	12.7	0.2
O=C(COC(=O)Cc1ccc(F)cc1)NCc1ccco1	+	-0.1	-12.3	5.1	92.8*
NNC(=S)Nc1ccc(OC(F)(F)F)cc1	5.3	-1.1	5.5	-14.6	10.4
SMILES	PABP polyA inh	MT1-MMP act inh	PABP1 MLLE inh	SKN-1 block	eIF4H FP inh
CCOC(=O)c1c(NC(=O)C(Sc2ccccc2)c2ccccc2)sc(C(N)=O)c1C (stereo not given)	1.6	-23.3	18.6	17.5	-10.2
COc1ccccc1N1CCN(CCC(=O)Nc2ccc3c(c2)OCO3)CC1	-0.1	1.6	22.0	48.5*	4.5
COc1cccc(/C=N/N2C(=O)CSC2=S)c1O	11.3	27.4	22.1	-7.7	21.6
O=C(Cc1cccs1)Nc1ccc(S(=O)(=O)Nc2ncccn2)cc1	10.4*	-3.9	-31.8	1.7	60.9*
C/C=C(\C)C(=O)Nc1cccc(C2=NOC3(C2)C[C@@H](C(N)=O)N(C(=O)/C(C)=C/C)C3)c1 (stereo not given in full)	10.6	-3.2	7.2	2.3	-8.0
COC(=O)c1c(NC(=O)CN2C(=O)NC3(CCC(C)CC3)C2=O)sc2c1CCC2 (stereo not given)	x	1.3	11.9	-7.3	x
COc1cc(OC)cc(-c2c(-c3cccs3)c3cc(-c4ccc(OC)c(OC)c4)ccc3n2C)c1	x	3.6	-5.2	8.5	x
Cc1cc(C)n2nc3nc(N4CCCCC4)nc(-c4ccco4)c3c2n1	56.4*	-2.7	2.8	28.5	71.8*
COc1cc(OC)c(C(=O)OCC(=O)NC23CC4CC(CC(C4)C2)C3)cc1OC	x	6.6	7.5	-4.0	x
O=C(/C=C/c1ccco1)Nc1ccccc1N1CCCC1	7.4	-4.1	16.6	7.5	62.4
CC(=O)Nc1ccc2nc(-c3ccccn3)[nH]c2c1	-3.6	5.9	4.3	-23.7	-4.8
Cn1ncc(C#N)c1/N=C/N1CCCC1	1.2	1.2	3.9	42.4*	-7.2
O=C(CSc1ccccn1)N/N=C/c1ccccc1[N+](=O)[O-]	119.5*	1.3	-5.2	5.0	+
O=C1C=C(O)c2cccc3cccc1c23	57.6*	-17.4	70.2*	-6.8	57.8*
COc1cc(C(=O)OCC(=O)Nc2ccc(F)cc2F)cc(OC)c1OC	83.5*	0.6	-3.3	-14.6	72.3*
Nc1[nH]c2cc([N+](=O)[O-])ccc2c1-c1ccccn1	17.1*	-28.2	-132.8	16.4	50.6
C=CCN=c1scc(-c2ccc(F)cc2)n1/N=C/c1ccccn1	-1.4	0.7	-16.5	28.8	-5.8
O=C(NC1CCCCC1)C(c1ccccc1F)N(C(=O)c1csnn1)C1CCCC1 (stereo not given)	-3.0	-3.0	28.1	6.4	-1.4
CC1CC(c2ccccc2)NS(=O)(=O)O1 (stereo not given)	-6.3	5.9	-17.6	-0.9	-3.3
Cc1cccc2cc3c(N)c(C(=O)N4CCc5ccccc54)sc3nc12	5.7	-153.1	22.2	10.6	30.9
CCOC(=O)CSc1ccc(S(=O)(=O)N2CCCC2)cc1[N+](=O)[O-]	54.9*	0.6	11.4	1.4	+
CNC(=O)NC(=S)NC(=O)c1ccccc1Cl	-9.3	0.7	33.9	4.5	-6.0
CCCc1nc2ccccc2c(=O)n1CC(=O)c1ccc(F)cc1	-1.0	2.8	8.2	2.4	1.4
COc1cc(/C=C2\SC(=O)NC2=O)ccc1OCC(=O)N1CCOCC1	x	7.9	-4.7	-6.6	x
O=C(Nc1ccc(Cl)cn1)c1cc2c(s1)-c1ccccc1OC2	-4.4	0.1	-6.0	37.8*	-2.3
CCOC(=O)CNc1ccc2c(c1)OCO2	104.9*	-76.9	127.4	9.9	u
O=C(CSc1nc(-c2ccco2)cc(C(F)(F)F)n1)NN1CCOCC1	-7.1	-0.8	-2.3	-1.1	-3.3
Cc1ccc2nc(/C(C#N)=C/c3ccc(-c4ccccc4C(=O)O)o3)[nH]c2c1	u	-130.4	-125.6	19.7	u
FC(F)(F)c1ccc2c(c1)NCC1CCCN21 (stereo not given)	23.2*	-58.1	-8.1	-8.6	53.4*

Assay outcomes from PubChem BioAssay.
